Measured values: ChEMBL document CHEMBL1649062, “Integration of lead optimization with crystallography for a membrane-bound ion channel target: discovery of a new class of AMPA receptor positive allosteric modulators” (J Med Chem, 2011)
pEC50, pIC50: −log10 of the molar value. Values after ≈ are worked out from the molar mass of the structure shown. Active and inactive are the calls of the source.

How the values were obtained:
Hepatocyte [1] = assay: Intrinsic clearance in cryopreserved rat hepatocytes assessed per gram of tissue; type: ADME, cell-based, Liver
Summary of the method: (§1)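 Cryopreserved hepatocytes at 70 000 cells/mL; intrinsic clearance expressed per gram of liver; single determination (human also n = 3).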

Brain [2] = assay: Drug level in Lister Hooded rat assessed per gram of tissue at 0.1 mg/kg, ip; type: ADME, organism-based; parameters: dose 0.1 mg/kg, route intraperitoneal; conditions: in vivo
Summary of the method: (§2)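 Male Lister Hooded rats (n = 9-12/group) tested for reversal of a 24 h delay-induced deficit in novel object recognition. Significant doses flagged. Brain concentrations measured in the study animals at the end of the test.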

[3] = Tmax in Sprague-Dawley rat at 3 mg/kg, po; type: ADME, organism-based; parameters: dose 3 mg/kg, route oral; conditions: in vivo
Summary of the method: (§3)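 Male animals, n = 3 per species, given single iv and oral doses: Sprague-Dawley rat 2.5 iv / 3 po mg/kg; beagle dog 0.25 / 0.5; Göttingen minipig 0.5 / 1; cynomolgus monkey 0.25 / 1. Blood sampled; Vss from iv; bioavailability and Vss as mean [range]; Tmax as median [range].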

Rattus norvegicus [4] = assay: Hepatic blood flow in Sprague-Dawley rat at 2.5 mg/kg, iv and 3 mg/kg, po; type: ADME, organism-based, Liver; conditions: in vivo
Summary of the method: (§4)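 Male animals, n = 3 per species, given single iv and oral doses. Values are mean and range. Blood clearance is also expressed as % of liver blood flow, taken as (mL/min)/kg: rat 85, dog 31, minipig 30, cynomolgus monkey 44.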

Brain [5] = assay: Drug level in Lister Hooded rat assessed per gram of tissue at 30 mg/kg, ip; type: ADME, organism-based; parameters: dose 30 mg/kg, route intraperitoneal; conditions: in vivo
Summary of the method: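 Male Lister Hooded rats pretreated 30 min before the maximal electroshock threshold test with compound or saline vehicle; picrotoxin served as positive control. Corneal current applied, CC50 about 60-70 mA, 0.1 ms. Brain levels measured in satellite rats sampled immediately after testing.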

[6] = Kinetic solubility of the compound in phosphate buffered saline of pH 7.4; type: physicochemical
Summary of the method: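 Kinetic solubility: 10 mM DMSO stock, 5 μL diluted to 100 μL with pH 7.4 phosphate-buffered saline, equilibrated 1 h at room temperature, filtered, filtrate quantified by calibrated flow-injection chemiluminescent nitrogen detection.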

[7] = Tmax in cynomolgus monkey at 1 mg/kg, po; type: ADME, organism-based, Macaca fascicularis; parameters: dose 1 mg/kg, route oral; conditions: in vivo; summary of the method: as §3
Cynomolgus monkey = assay: Hepatic blood flow in cynomolgus monkey at 0.25 mg/kg, iv and 1 mg/kg, po; type: ADME, organism-based, Macaca fascicularis, Liver; conditions: in vivo; summary of the method: as §4
[8] = Volume of distribution at steady state in Swiss Beagle dog at 0.25 mg/kg, iv and 0.5 mg/kg, po; type: ADME, organism-based, Canis lupus familiaris; conditions: in vivo, read-out: Vdss; summary of the method: as §3
Canis familiaris = assay: Hepatic blood flow in Swiss Beagle dog at 0.25 mg/kg, iv and 0.5 mg/kg, po; type: ADME, organism-based, Canis lupus familiaris, Liver; conditions: in vivo; summary of the method: as §4
Rattus norvegicus [9] = assay: Cognitive enhancing effect in Wistar rat assessed as reversal of scopolamine-induced amnesic deficit at 10 to 30 mg/kg, ip by passive avoidance test
[10] = Clearance in rat at 3 mg/kg, po; type: ADME, organism-based; parameters: dose 3 mg/kg, route oral; conditions: in vivo
Summary of the method: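 Rats dosed orally at 3 mg/kg; blood sampled via the hepatic portal vein and heart. Estimated clearance derived from in vivo hepatic extraction, taking rat liver blood flow as 85 (mL/min)/kg.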

Brain [11] = assay: Drug level in Lister Hooded rat assessed per gram of tissue at 1 mg/kg, ip; type: ADME, organism-based; parameters: dose 1 mg/kg, route intraperitoneal; conditions: in vivo; summary of the method: as §2
[12] = Tmax in Swiss Beagle dog at 0.5 mg/kg, po; type: ADME, organism-based, Canis lupus familiaris; parameters: dose 0.5 mg/kg, route oral; conditions: in vivo; summary of the method: as §3
[13] = Volume of distribution at steady state in Gottingen minipig at 0.5 mg/kg, iv and 1 mg/kg, po; type: ADME, organism-based, Sus scrofa; conditions: pig, in vivo, read-out: Vdss; summary of the method: as §3
in vivo = conditions: rat, brain and blood, po, 3 mg/kg
[14] = Cmax in rat at 3 mg/kg, po; type: ADME, organism-based; parameters: dose 3 mg/kg, route oral; conditions: in vivo
Glutamate receptor 2 [15] = molecular target: T1, Glutamate receptor 2 (Homo sapiens, UniProt P42262); assay: Allosteric modulation of human recombinant GluA2 receptor flip isoform expressed in HEK293 cells at 100 nM by whole cell patch-clamp electrophysiology; type: cell-based
Summary of the method: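 Perforated-patch (amphotericin B) voltage clamp of HEK293 cells stably expressing human GluA2 flip (unedited) homotetramers, held at -60 mV. Extracellular solution in mM: 140 NaCl, 2 KCl, 1 MgCl2, 2 CaCl2, 12 HEPES, 10 D-glucose, pH 7.35. Currents evoked by 1 mM glutamate; compound at 100 nM or 10 μM. Read-out is percent increase in charge transfer (area under curve).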

[16] = Half life in Gottingen minipig at 0.5 mg/kg, iv; type: ADME, organism-based, Sus scrofa; parameters: dose 0.5 mg/kg, route intravenous; conditions: pig, in vivo; summary of the method: as §4
Rattus norvegicus [17] = assay: Neurotoxicity in Lister Hooded rat assessed proconvulsant effect at 30 mg/kg, ip by MEST test; type: toxicity, organism-based; parameters: dose 30 mg/kg, route intraperitoneal; conditions: in vivo
Summary of the method: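 Male Lister Hooded rats pretreated with compound, saline vehicle or picrotoxin 30 min before corneal electroshock (CC50 about 60–70 mA, 0.1 ms); tonic and tonic-clonic seizure threshold scored; brain concentrations taken from satellite rats sampled right after testing.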

Cytochrome P450 2D6 = Cytochrome P450 2D6 (Homo sapiens, UniProt P10635); assay: Inhibition of human CYP2D6 by fluorescence assay; type: ADME
Summary of the method: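 Recombinant human CYP bactosomes (0.1 mg/mL) in 50 mM potassium phosphate pH 7.4, preincubated 10 min at 37 °C with test compound (0.1-10 μM, 7 concentrations) and fluorogenic substrate. Substrates: ethoxyresorufin 0.5 μM (1A2), FCA 50 μM (2C9), BMC 10 μM (2C19), MMC 10 μM (2D6), DEF 1 μM or 7-BQ 25 μM (3A4). Reaction started with NADPH regenerating system; metabolite formation read over 10 min. IC50 from percent of control rate; miconazole control; triplicate.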

Sus scrofa = assay: Hepatic blood flow in Gottingen minipig at 0.5 mg/kg, iv and 1 mg/kg, po; type: ADME, organism-based, Liver; conditions: pig, in vivo; summary of the method: as §4
[18] = Clearance in cynomolgus monkey at 0.25 mg/kg, iv and 1 mg/kg, po; type: ADME, organism-based, Macaca fascicularis; conditions: in vivo; summary of the method: as §4
[19] = Half life in cynomolgus monkey at 1 mg/kg, po; type: ADME, organism-based, Macaca fascicularis; parameters: dose 1 mg/kg, route oral; conditions: in vivo
Glutamate receptor 2 [20] = molecular target: T1, Glutamate receptor 2; assay: Allosteric modulation of human recombinant GluA2 receptor flip isoform expressed in HEK293 cells assessed as potentiation of glutamate-induced calcium influx by Fluo-4/FLIPR method; type: cell-based
Summary of the method: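 Stable GluA2 flip (unedited) cell line grown in DMEM/F12 with 10% FBS and seeded to confluence 2-3 days before use. Cells washed in HEPES buffer (pH 7.3) and loaded with 2 μM Fluo-4 AM for 60 min at room temperature. On FLIPR, compound was added 5 min before 100 μM glutamate. pEC50 and asymptotic maximum are relative to the maximal response to cyclothiazide, n ≥ 3.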

[21] = molecular target: Glutamate receptor 2 (Rattus norvegicus) (UniProt P19491); assay: Allosteric modulation of GluA2 receptor flip isoform in rat hippocampal neuron at 10 uM by whole cell patch-clamp electrophysiology; type: tissue-based; conditions: Hippocampus
Summary of the method: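 Rat cultured hippocampal neurons; 30 μM AMPA applied for 2 s, with compound co-applied at 10 nM or 10 μM. Read-out is the increase in charge transfer, taken as the area under the current curve.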

[22] = Intrinsic clearance in cryopreserved rhesus monkey hepatocytes assessed per gram of tissue; type: ADME, Macaca mulatta, Liver, Hepatocyte
[23] = Clearance in Swiss Beagle dog at 0.25 mg/kg, iv and 0.5 mg/kg, po; type: ADME, organism-based, Canis lupus familiaris; conditions: in vivo; summary of the method: as §4
Hepatocyte [24] = assay: Intrinsic clearance in cryopreserved human hepatocytes assessed per gram of tissue; type: ADME, cell-based, Liver; summary of the method: as §1
[25] = Oral bioavailability in Swiss Beagle dog at 0.5 mg/kg; type: ADME, organism-based, Canis lupus familiaris; conditions: in vivo; summary of the method: as §3
[26] = Plasma protein binding in rat at 3 mg/kg, po; type: ADME, organism-based; parameters: dose 3 mg/kg, route oral; conditions: read-out: PPB (converted)

T1 sequence (P42262 whole entry, canonical isoform): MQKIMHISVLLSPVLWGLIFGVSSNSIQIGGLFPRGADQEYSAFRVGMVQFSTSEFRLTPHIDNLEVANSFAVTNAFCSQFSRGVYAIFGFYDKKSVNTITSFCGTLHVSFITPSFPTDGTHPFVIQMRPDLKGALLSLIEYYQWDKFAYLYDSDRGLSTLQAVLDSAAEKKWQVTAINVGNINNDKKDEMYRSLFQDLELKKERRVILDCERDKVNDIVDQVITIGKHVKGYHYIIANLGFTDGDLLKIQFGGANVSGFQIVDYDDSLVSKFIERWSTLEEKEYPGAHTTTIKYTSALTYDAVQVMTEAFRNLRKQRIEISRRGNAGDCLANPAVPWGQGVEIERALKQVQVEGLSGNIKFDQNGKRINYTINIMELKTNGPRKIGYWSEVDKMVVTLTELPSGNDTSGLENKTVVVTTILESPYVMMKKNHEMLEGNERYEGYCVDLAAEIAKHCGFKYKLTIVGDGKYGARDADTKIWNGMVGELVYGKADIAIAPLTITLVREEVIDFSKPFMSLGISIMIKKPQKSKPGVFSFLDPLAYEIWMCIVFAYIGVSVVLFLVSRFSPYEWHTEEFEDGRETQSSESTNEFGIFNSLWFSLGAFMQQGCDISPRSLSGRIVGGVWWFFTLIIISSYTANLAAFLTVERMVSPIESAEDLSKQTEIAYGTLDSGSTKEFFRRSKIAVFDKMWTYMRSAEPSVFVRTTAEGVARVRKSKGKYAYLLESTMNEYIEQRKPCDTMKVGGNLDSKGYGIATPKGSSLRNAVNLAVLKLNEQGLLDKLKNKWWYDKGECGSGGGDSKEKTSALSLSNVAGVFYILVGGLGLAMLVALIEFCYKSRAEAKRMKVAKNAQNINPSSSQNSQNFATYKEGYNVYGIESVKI
Sequence of Glutamate receptor 2 (Rattus norvegicus) (P19491 whole entry, canonical isoform): as the sequence (P42262 whole entry, canonical isoform) above, with M191T, T291A, R764G, A852P counted along it
Sequence of Cytochrome P450 2D6 (P10635 whole entry): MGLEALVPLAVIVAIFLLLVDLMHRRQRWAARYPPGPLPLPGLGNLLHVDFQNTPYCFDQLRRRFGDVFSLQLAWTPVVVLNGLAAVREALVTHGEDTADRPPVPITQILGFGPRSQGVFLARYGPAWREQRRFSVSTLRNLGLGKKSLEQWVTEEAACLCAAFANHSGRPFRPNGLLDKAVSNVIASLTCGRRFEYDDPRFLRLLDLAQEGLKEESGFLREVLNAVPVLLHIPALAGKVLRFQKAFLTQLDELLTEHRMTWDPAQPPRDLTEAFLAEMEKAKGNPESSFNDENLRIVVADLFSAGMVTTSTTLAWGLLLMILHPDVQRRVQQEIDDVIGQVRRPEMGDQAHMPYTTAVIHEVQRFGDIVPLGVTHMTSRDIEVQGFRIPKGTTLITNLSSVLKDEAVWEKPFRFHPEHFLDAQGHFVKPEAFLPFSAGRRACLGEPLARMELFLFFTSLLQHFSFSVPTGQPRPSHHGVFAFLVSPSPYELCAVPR

- CL (Hepatocyte [1]): 2.3 mL/min/g
- Drug uptake (Brain [2]): 9 ng/g
- Tmax [3]: 0.5 h
- QH (Rattus norvegicus [4]): 47%
- Drug uptake (Brain [5]): 4686 ng/g
- solubility kinetic [6]: 133 µg/mL (≈ 366 µM)
- Tmax [7]: 1 h
- QH (Cynomolgus monkey): 86%
- Vd [8]: 3.4 L/kg
- QH (Canis familiaris): 100%
- CL/F [10]: 12 mL/min/kg
- Drug uptake (Brain [11]): 97 ng/g
- Tmax [12]: 0.6 h
- Vd [13]: 3.2 L/kg
- Kp (in vivo): 1.5
- Cmax [14]: 228 ng/mL
- Activity (Glutamate receptor 2 [15]): 21%
- half-life [16]: 1.6 h
- pIC50 (Cytochrome P450 2D6): 5.22
- QH (Sus scrofa): 77%
- clearance [18]: 38 mL/min/kg
- half-life [19]: 1.4 h
- pEC50 (Glutamate receptor 2 [20]): 5.00
- Activity [21]: 62%
- CL [22]: > 50 mL/min/g
- clearance [23]: 32 mL/min/kg
- CL (Hepatocyte [24]): 1.2 mL/min/g
- bioavailability [25]: 12%
- fraction unbound [26]: 0.01
SMILES: O=C(c1ccc(-n2nc(C(F)(F)F)c3c2CCCC3)cc1)N1CCCC1
- Activity (Rattus norvegicus [9]): Active
- Activity (Rattus norvegicus [17]): Non-toxic
